According to ChEMBL document CHEMBL1158495, “Quinolone carboxylic acids as a novel monoketo acid class of human immunodeficiency virus type 1 integrase inhibitors” (J Med Chem, 2009):

Columns and labels:
[1] = system: Human immunodeficiency virus 1; assay: Antiviral activity against HIV1 3B infected in human MT4 cells assessed as inhibition of viral replication after 5 days by MTT assay; assay type: functional, organism-based; conditions: Human immunodeficiency virus 1, 3B, MT4, 120 h
Outline: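 MT-4 human T lymphoid cells at 1 × 10^5 cells/mL in RPMI 1640 with 10% FBS, penicillin and streptomycin; infected with strain IIIb at multiplicity 0.01, compounds added, 37 °C for 5 days. Viability read by MTT (7.5 mg/mL solution), formazan dissolved in acidic isopropanol with 4% Triton-X, absorbance at 595 nm.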

[2] = Cytotoxicity against human MT4 cells after 5 days by MTT assay; assay type: cell-based
Outline: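 Uninfected MT-4 cells at 1 × 10^5 cells/mL in RPMI 1640 with 10% FBS, penicillin and streptomycin, exposed to compounds at 37 °C for 5 days. Viability by MTT (7.5 mg/mL solution); formazan taken up in acidic isopropanol containing 4% Triton-X, read at 595 nm.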

[3] = molecular target: Human immunodeficiency virus type 1 integrase (Human immunodeficiency virus 1, UniProt Q7ZJM1); assay: Inhibition of HIV1 integrase strand transfer activity
[4] = Selectivity index, ratio of CC50 for human MT4 cells to EC50 for HIV1 3B; assay type: toxicity, cell-based
Outline: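 For EC50, cells were infected with HIV-1 IIIb at multiplicity 0.01 before compound was added; for CC50, cells were uninfected. Viability was read by MTT reduction, with formazan dissolved in acidic isopropanol/4% Triton-X and absorbance at 595 nm.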

[5] = system: Human immunodeficiency virus 1; assay: Antiviral activity against HIV1 infected in human PBMN cells assessed as inhibition of viral replication in presence of 50% human serum; assay type: functional; conditions: Human immunodeficiency virus 1, PBMN

Sequence of Human immunodeficiency virus type 1 integrase (Q7ZJM1 whole entry): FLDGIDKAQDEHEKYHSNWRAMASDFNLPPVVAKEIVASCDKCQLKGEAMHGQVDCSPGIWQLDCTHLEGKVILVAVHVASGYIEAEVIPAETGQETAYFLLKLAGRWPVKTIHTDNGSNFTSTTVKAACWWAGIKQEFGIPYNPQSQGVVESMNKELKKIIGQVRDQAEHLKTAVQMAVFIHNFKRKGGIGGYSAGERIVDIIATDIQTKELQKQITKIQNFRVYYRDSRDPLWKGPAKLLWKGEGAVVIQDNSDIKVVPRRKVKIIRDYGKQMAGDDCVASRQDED

Row | IC50 [3] [nM] | EC90 [5] [nM] | Structure (SMILES) | EC50 [1] [nM] | CC50 at 120 h [2] [nM] | selectivity ratio [4]
1 | 500 | – | O=C(O)c1c[nH]c2ccc(Cc3ccccc3F)cc2c1=O | 15900 | > 30000 | –
2 | 35 | – | NC(=O)Cn1cc(C(=O)O)c(=O)c2cc(Cc3cccc(Cl)c3Cl)ccc21 | 540 | 22600 | –
3 | 31 | – | CCn1cc(C(=O)O)c(=O)c2cc(Cc3cccc(Cl)c3Cl)ccc21 | 290 | 16200 | –
4 | 77 | – | O=C(O)c1cn(CCCO)c2ccc(Cc3cccc(Cl)c3Cl)cc2c1=O | 470 | 15100 | –
5 | 26 | – | CC(C)n1cc(C(=O)O)c(=O)c2cc(Cc3cccc(Cl)c3Cl)ccc21 | 330 | > 6000 | –
6 | 9 | – | CC[C@@H](CO)n1cc(C(=O)O)c(=O)c2cc(Cc3cccc(Cl)c3F)ccc21 | 17.1 | 13000 | –
7 | > 100000 | – | O=C(O)c1c[nH]c2ccc(Cc3ccc(Cl)cc3)cc2c1=O | > 6000 | > 6000 | –
8 | 32 | – | O=C(O)Cn1cc(C(=O)O)c(=O)c2cc(Cc3cccc(Cl)c3Cl)ccc21 | 13600 | > 30000 | –
9 | 800 | – | O=C(O)c1c[nH]c2ccc(Cc3cccc(Cl)c3)cc2c1=O | > 6000 | > 6000 | –
10 | 38 | – | O=C(O)CCn1cc(C(=O)O)c(=O)c2cc(Cc3cccc(Cl)c3Cl)ccc21 | > 30000 | > 30000 | –
11 | 720 | – | O=C(O)c1c[nH]c2ccc(Cc3ccccc3C(F)(F)F)cc2c1=O | > 6000 | 14800 | –
12 | 250 | – | O=C(O)c1c[nH]c2ccc(Cc3cc(Cl)ccc3Cl)cc2c1=O | > 6000 | 13200 | –
13 | 83 | – | Cn1cc(C(=O)O)c(=O)c2cc(Cc3cccc(Cl)c3Cl)ccc21 | 450 | 14400 | –
14 | 215 | – | NCCn1cc(C(=O)O)c(=O)c2cc(Cc3cccc(Cl)c3Cl)ccc21 | 570 | 5300 | –
15 | 1080 | – | Cc1ccccc1Cc1ccc2[nH]cc(C(=O)O)c(=O)c2c1 | > 6000 | 18500 | –
16 | 70 | – | O=C(O)c1c[nH]c2ccc(Cc3cccc(Cl)c3Cl)cc2c1=O | 3400 | 12600 | –
17 | 1170 | – | COc1ccccc1Cc1ccc2[nH]cc(C(=O)O)c(=O)c2c1 | > 6000 | 16600 | –
18 | 370 | – | O=C(O)c1c[nH]c2ccc(Cc3c(Cl)cccc3Cl)cc2c1=O | > 6000 | 14900 | –
19 | 65 | – | CCCCn1cc(C(=O)O)c(=O)c2cc(Cc3cccc(Cl)c3Cl)ccc21 | 2340 | 15000 | –
20 | 116 | – | NC(=O)CCn1cc(C(=O)O)c(=O)c2cc(Cc3cccc(Cl)c3Cl)ccc21 | 2040 | 15100 | –
21 | 21 | – | O=C(O)c1cn(CCO)c2ccc(Cc3cccc(Cl)c3Cl)cc2c1=O | 100 | > 6000 | –
22 | > 100000 | – | NC(=O)c1c[nH]c2ccc(Cc3ccccc3)cc2c1=O | > 30000 | > 30000 | –
23 | 55 | – | CCCn1cc(C(=O)O)c(=O)c2cc(Cc3cccc(Cl)c3Cl)ccc21 | 640 | 15600 | –
24 | 410 | – | O=C(O)c1c[nH]c2ccc(Cc3ccccc3Cl)cc2c1=O | > 6000 | > 6000 | –

Second part, the compound before the results:

Row | Structure (SMILES) | IC50 [3] [nM] | EC90 [5] [nM] | EC50 [1] [nM] | CC50 at 120 h [2] [nM] | selectivity ratio [4]
25 | Cn1cc(C(=O)O)c(=O)c2cc(Cc3ccccc3)ccc21 | 2300 | – | > 30000 | > 30000 | –
26 | COc1cc2c(cc1Cc1cccc(Cl)c1F)c(=O)c(C(=O)O)cn2[C@H](CO)C1CCCCC1 | 6.7 | – | 2.8 | 3000 | –
27 | COc1cc2c(cc1Cc1cccc(Cl)c1F)c(=O)c(C(=O)O)cn2[C@H](CO)C(C)(C)C | 5.8 | – | 0.6 | 3400 | > 4000
28 | O=C(O)c1cn(CCO)c2c(F)cc(Cc3cccc(Cl)c3Cl)cc2c1=O | 34 | – | 530 | > 30000 | –
29 | CCOC(=O)c1cnc2ccc(Cc3ccccc3)cc2c1O | > 100000 | – | > 30000 | > 30000 | –
30 | O=C(O)c1cn(CCO)c2cc(F)c(Cc3cccc(Cl)c3Cl)cc2c1=O | 25 | – | 130 | 9800 | –
31 | O=C(O)/C(O)=C/C(=O)c1cccc(Cc2ccccc2)c1 | – | – | 440 | > 30000 | –
32 | CCC[C@@H](CO)n1cc(C(=O)O)c(=O)c2cc(Cc3cccc(Cl)c3F)c(OC)cc21 | 5.8 | – | 1.3 | 3100 | –
33 | CC(C)[C@@H](CO)n1cc(C(=O)O)c(=O)c2cc(Cc3cccc(Cl)c3F)ccc21 | – | – | 7.5 | 14000 | –
34 | CCC[C@@H](CO)n1cc(C(=O)O)c(=O)c2cc(Cc3cccc(Cl)c3F)ccc21 | 8.2 | – | 9.8 | 12500 | –
35 | O=C(O)c1cn(CCO)c2ccc(Cc3cccc(Cl)c3Cl)c(F)c2c1=O | 84 | – | 1680 | 14300 | –
36 | COc1cc2c(cc1Cc1cccc(Cl)c1F)c(=O)c(C(=O)O)cn2CCO | – | – | 20 | 5300 | –
37 | C[C@@H](CO)n1cc(C(=O)O)c(=O)c2cc(Cc3cccc(Cl)c3F)ccc21 | 14.8 | – | 27.7 | 13700 | –
38 | C[C@H](CO)n1cc(C(=O)O)c(=O)c2cc(Cc3cccc(Cl)c3F)ccc21 | 38.3 | – | 116 | 14400 | –
39 | Cc1cc2c(cc1Cc1cccc(Cl)c1Cl)c(=O)c(C(=O)O)cn2CCO | 41 | – | 180 | > 30000 | –
40 | COc1cc2c(cc1Cc1cccc(Cl)c1F)c(=O)c(C(=O)O)cn2[C@H](CO)C(C)C | – | 9.8 | 0.9 | 4000 | –
41 | O=C(O)c1cn(CCO)c2cc(Cl)c(Cc3cccc(Cl)c3Cl)cc2c1=O | 43 | – | 510 | > 6000 | –
42 | O=C(O)c1cn([C@H](CO)C2CCCCC2)c2ccc(Cc3cccc(Cl)c3F)cc2c1=O | 5.6 | – | 7.3 | 7700 | –
43 | COc1cc2c(cc1Cc1cccc(Cl)c1Cl)c(=O)c(C(=O)O)cn2CCO | 12 | – | 60 | 4200 | –
44 | O=C(O)c1cn(CCO)c2cc(C(F)(F)F)c(Cc3cccc(Cl)c3Cl)cc2c1=O | 674 | – | > 6000 | 10000 | –
45 | O=C(O)c1cnc2ccc(Cc3ccccc3)cc2c1O | – | – | > 30000 | > 30000 | –
46 | N#Cc1cc2c(cc1Cc1cccc(Cl)c1Cl)c(=O)c(C(=O)O)cn2CCO | 50 | – | 2000 | 13900 | –
47 | O=C(O)c1cn([C@H](CO)c2ccccc2)c2ccc(Cc3cccc(Cl)c3F)cc2c1=O | 9.8 | – | 51.6 | 8700 | –
48 | O=C(O)c1cn(CCO)c2ccc(Cc3cccc(Cl)c3F)cc2c1=O | – | – | 80 | > 6000 | –
49 | COc1cc2c(cc1Cc1cccc(Cl)c1F)c(=O)c(C(=O)O)cn2[C@@H](CO)C(C)C | – | – | 109 | 4200 | –
50 | CC(C)(C)[C@@H](CO)n1cc(C(=O)O)c(=O)c2cc(Cc3cccc(Cl)c3F)ccc21 | 6 | – | 1.3 | 14400 | –
51 | O=C(O)c1cn(CCO)c2ccc(Cc3cccc(F)c3Cl)cc2c1=O | 44 | – | 340 | > 6000 | –
52 | Cn1cc(C(=O)C(=O)O)c(=O)c2cc(Cc3ccccc3)ccc21 | > 100000 | – | > 30000 | > 30000 | –
